Most compounds without a hit are left out; they make up all but 1.4% or so of the library.
bovine MsrA act: bovine methionine sulfoxide reductase A activation | purified bovine MsrA, absorbance read-out | activation, % at 10.6 µM | actives 0.3% (n = 360,000); in the data active = activation above about 7.5%
ASAP1 GAP inh: inhibitors of human ASAP1 ArfGAP activity. ASAP1-stimulated ARF1 GTP hydrolysis, GDP FP detection. inhibition, % at 16.5 µM. actives 0.19% (n = 360,000). Q9ULH1; in the data active = inhibition above about 25%
Target sequence (Q9ULH1 325-724 limits assumed): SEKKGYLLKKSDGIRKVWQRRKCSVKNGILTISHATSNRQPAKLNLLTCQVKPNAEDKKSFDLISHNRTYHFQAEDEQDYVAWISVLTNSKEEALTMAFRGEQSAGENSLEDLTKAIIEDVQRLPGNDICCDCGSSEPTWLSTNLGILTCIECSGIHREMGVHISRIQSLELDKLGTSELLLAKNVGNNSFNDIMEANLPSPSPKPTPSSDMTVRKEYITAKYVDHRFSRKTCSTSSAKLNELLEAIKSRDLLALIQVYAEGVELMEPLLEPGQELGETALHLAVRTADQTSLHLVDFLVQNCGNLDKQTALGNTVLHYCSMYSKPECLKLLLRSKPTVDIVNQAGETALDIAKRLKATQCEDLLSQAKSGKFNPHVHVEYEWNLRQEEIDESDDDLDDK
ARFGAP1 inh: rat ARFGAP1 inhibition | inhibition, % at 16.5 µM | actives 0.26% (n = 360,000) | Arfgap1-stimulated ARF1 GTP hydrolysis, GDP FP detection;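 active = inhibition above a per-plate limit, mean inhibition of low control wells plus 3 SD, cut at about 25% in these data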
Target sequence (Q62848 1-136 limits assumed): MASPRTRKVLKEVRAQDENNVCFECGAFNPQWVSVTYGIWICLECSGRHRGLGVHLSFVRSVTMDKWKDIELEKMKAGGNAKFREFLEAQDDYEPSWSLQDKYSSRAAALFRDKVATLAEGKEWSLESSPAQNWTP
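System: truncated rat Arfgap1 GAP domain / Benchmarks: high control wells lacking Arfgap1, low control full reaction with DMSO / Times: compound-enzyme preincubation 20 min, reaction 120 min, detection 60 min, 25 °C / Repeats: one replicate per compound / Also added: human ARF1(Δ1-17)-GTP substrate / Measured by: Tracer-displacement fluorescence polarization with EDTA stop, 620/688 nm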
MsrA inh: bovine MsrA inhibition; purified bovine MsrA, absorbance read-out; inhibition, % at 15.5 µM; actives 0.75% (n = 360,000)
MsrA inh confirm: confirmation of bovine MsrA inhibitors; shares compounds with MsrA inh; purified bovine MsrA, absorbance read-out; inhibition, % at 15.5 µM; actives 41% (n = 2,300); AID 651822;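 also: coupled to thioredoxin reductase with NADPH and selenocystamine and DMSO as substrate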
Of the large screens only hits and unclear results are named; the others gave an inactive call (follow-up assays come after a bar, where shown). Rule as the data show it, unless noted: active = inhibition above about 4.5%; inactive = the rest.

O=C(COc1ccccc1[N+](=O)[O-])N(Cc1ccccc1)c1ccccn1	MsrA inh 7.3 | MsrA inh confirm inactive
O=C(CCCN=C1NS(=O)(=O)c2ccccc21)OCc1ccc(F)cc1	none
Cn1nnc2sc3c(c2c1=O)CCCC3	MsrA inh 5.0 | MsrA inh confirm 5.8
COc1ccc(/C=N/Nc2cc(C)nc(N)n2)cc1	none
CC1Cc2nc(SCC(=O)Nc3ccc4c(c3)OCCO4)n(C)c(=O)c2S1 (configuration not stated)	MsrA inh 5.0 | MsrA inh confirm inactive
CC1(C(=O)Nc2ccc(Cl)c(Cl)c2)CCN1C(=O)Cc1cccc2ccccc12 (configuration not stated)	none
O=c1cc(-c2ccccc2Cl)oc2cc(O)cc(O)c12	none
NS(=O)(=O)c1cccc(NC(=O)/C=C/c2cccs2)c1	MsrA inh 5.1 | MsrA inh confirm inactive
COc1ccc2nc(N3C(=O)C(O)=C(C(=O)c4ccco4)C3c3ccc(OC)c(OC)c3)sc2c1 (configuration not stated)	none
Cc1ccc(Cn2c(N)c(S(=O)(=O)c3cccs3)c3nc4ccccc4nc32)cc1	none
Cc1c(C(=O)N/N=C/c2ccc(O)cc2)sc(=S)n1C	MsrA inh 5.8 | MsrA inh confirm 4.8
Cc1cc(-c2cc(C(=O)NCc3ccccc3)on2)nc(NCC2CC2)n1	none
CCC(Oc1ccc(C)c(C)c1)C(=O)N1CCCN(C)CC1 (configuration not stated)	none
COc1ccc(NS(=O)(=O)c2cccc(C(=O)NCC(c3ccc(OC)cc3)N3CCCC3)c2)cc1 (configuration not stated)	none
Cc1ccc(S(=O)(=O)N2CCN(S(=O)(=O)c3ccc(C)cc3)C2)cc1	MsrA inh 5.5 | MsrA inh confirm inactive
O=C1OC(c2ccccc2)(c2ccc3cc(O)ccc3c2)c2ccccc21 (configuration not stated)	none
NS(=O)(=O)c1ccc(NC(=O)/C=C/c2cccc(Cl)c2)cc1	none
Cc1ccccc1N=C1c2ccccc2C(=O)C1[N+](=O)[O-] (configuration not stated)	MsrA inh 5.8 | MsrA inh confirm inactive
N#C/C(=N\Nc1ccccc1)C(=N)N1CCOCC1	MsrA inh 5.1 | MsrA inh confirm inactive
Cc1ccc(C)c(NS(=O)(=O)c2ccc3c(c2)Cc2cc(S(=O)(=O)Nc4cc(C)ccc4C)ccc2-3)c1	none
COC(=O)c1cc(S(=O)(=O)NCC2CCN(Cc3cccc(F)c3)CC2)cn1C	none
CC(=O)c1ccc(N2CCN(C(=O)CCCc3nc4ccccc4s3)CC2)cc1	MsrA inh 5.7 | MsrA inh confirm inactive
Cn1cc(/C=C(\NC(=O)c2ccccc2Cl)C(=O)N2CCOCC2)c2ccccc21	MsrA inh 6.3 | MsrA inh confirm inactive
Cc1cc(/C=C(/C#N)C(=O)O)c(C)n1-c1cccc2ccccc12	MsrA inh 5.7 | MsrA inh confirm 4.9
CCc1cccc(C)c1NC(=O)c1cc(=O)[nH]c2ccc(S(=O)(=O)N3CCOCC3)cc12	MsrA inh 17 | MsrA inh confirm 28
CC1Cc2nc(SCC(=O)Nc3ccc4c(c3)OCO4)n(Cc3ccccc3)c(=O)c2S1 (configuration not stated)	none
Cc1cc(/C=C(\C#N)C(=O)Nc2ccccc2)c(C)n1-c1ccc(C(=O)O)cc1	none
CC1(C(=O)NS(=O)(=O)C2CC2)CCCN(C(=O)c2ccc3ccccc3c2)C1 (configuration not stated)	none
COc1ccccc1C(=O)N/C(=C\c1cn(C)c2ccccc12)C(=O)NCCN1CCOCC1	none
CN(C)N=Nc1nc2c(c(=O)n(C)c(=O)n2C)n1C	MsrA inh 5.8 | MsrA inh confirm inactive
COCCn1c(SCC(N)=O)nc2c(c1=O)SC(C)C2 (configuration not stated)	MsrA inh 4.7 | MsrA inh confirm inactive
N#Cc1c(-n2cccc2/C=N/O)sc2c1CCCC2	MsrA inh 16.2 | MsrA inh confirm 13.6
COC(=O)/C(=C1/Oc2cc3c(cc2S1)OCO3)C(F)(F)F	MsrA inh 6.6 | MsrA inh confirm 7.0
CCN(C(=O)CSc1nc2nc(C)cc(C)n2n1)c1ccccc1	MsrA inh 4.8 | MsrA inh confirm inactive
CCOCCCNCc1ccc(OCc2ccccc2C)c(OC)c1	none
CCOC(=O)CC(=O)CSc1nc2c(sc(=S)n2-c2ccccc2)c(=O)[nH]1	MsrA inh 6.0 | MsrA inh confirm inactive
O=C(Nc1ccc(F)cc1)/C(=C1/CCCCCN1)[N+](=O)[O-]	MsrA inh 6.4 | MsrA inh confirm inactive
c1ccc(N=Nc2cn[nH]c2-c2ccco2)cc1	MsrA inh 6.9 | MsrA inh confirm inactive
CCc1cc(=O)oc2c(C)c(O)c(CN3CCCCC3)cc12	MsrA inh 5.4 | MsrA inh confirm inactive
O=[N+]([O-])c1cc([N+](=O)[O-])c(Oc2cccc(Cl)c2Cl)cc1NN1CCCCC1	none
COCCN1C(=O)Cc2c1nc(N)c1c(N)nc(N3CCN(c4ccc(F)cc4)CC3)c(C#N)c21	none
COc1ccc(C(=O)/C=C/Nc2cc(C)on2)c(OC)c1	MsrA inh 7.4 | MsrA inh confirm 5.5
O=C(NC1CCCCC1)C(CCc1ccccc1)N1CCc2ccccc2C1 (configuration not stated)	none
Cc1ccc(-n2[nH]c(C)c(C=Nc3ccc4[nH]c(=O)[nH]c4c3)c2=O)cc1C	none
Cc1cccc(NC(=O)/C(C#N)=C\c2cc(C)n(-c3ccc(C(=O)O)cc3)c2C)c1	MsrA inh 4.7 | MsrA inh confirm inactive
CC(C)Oc1ccc(C(=O)Nc2ccc(S(=O)(=O)N3CCN(C)CC3)cc2)cc1	none
Cc1cc(N2CCOCC2)ccc1/C=C1\NC(=O)N(CC(=O)Nc2ccc(F)cc2)C1=O	MsrA inh 5.6 | MsrA inh confirm inactive
CC1CCN(N=Nc2nc3c([nH]2)c(=O)n(C)c(=O)n3C)CC1	MsrA inh 7.8 | MsrA inh confirm 5.5
O=C(COC(=O)c1ccc([N+](=O)[O-])s1)Nc1ccc(Cl)cn1	none
Cc1cc(=O)[nH]c(N/N=C/c2sccc2C)n1	MsrA inh 4.8 | MsrA inh confirm 5.3
Cc1c(C(=O)N/N=C/C(C)C)[nH]c2c([N+](=O)[O-])cccc12	none
CCOc1ccc2nc(NC(=O)CSc3nc4c(c(=O)n(C)c(=O)n4C)n3C(C)C)sc2c1	none
COc1cc(OC)c(CN2CCCN(C)CC2)cc1Br	none
COc1cccc(NC(=S)N2CCN(S(C)(=O)=O)CC2)c1	none
COc1cc(/C=N/NC2=NS(=O)(=O)c3ccccc32)ccc1OC(C)=O	none
C/C(=N\NC(=O)c1ccc(NS(=O)(=O)c2cccs2)cc1)c1ccc(O)cc1O	MsrA inh 5.5 | MsrA inh confirm 4.7
CC1=C(C(=O)c2ccccc2)C(c2ccc(O)cc2)NC(=S)N1 (configuration not stated)	MsrA inh 5.4 | MsrA inh confirm inactive
CCC(C)(C)NC(=O)C(c1cccc(OC)c1OC)N(C(=O)CCC(=O)Nc1cc(C)on1)c1ccc2c(c1)OCCO2 (configuration not stated)	none
CN(C)/C=C1\N=C(c2ccc3c(c2)OCO3)OC1=O	MsrA inh 6.1 | MsrA inh confirm 5.7
CCc1noc(C)c1C(=O)Nc1nc(-c2ccc(F)cc2)c(C)s1	MsrA inh 9.5 | MsrA inh confirm 8.7
CC1(Cc2ccc3ccccc3n2)C(=O)Nc2ccc(OC(F)(F)F)cc21 (configuration not stated)	none
Oc1ccc(C=NNC(=S)Nc2cccnc2)nc1	MsrA inh 7.0 | MsrA inh confirm 5.5
Cc1ccccc1Nc1ncnc2[nH]ncc12	MsrA inh 14.2 | MsrA inh confirm 11.6
COc1ccccc1NS(=O)(=O)c1cccc(C(=O)NCC2(N3CCCCC3)CCCCC2)c1	none

Screening data as filed in PubChem BioAssay.
